Laboratory results published in article PMC8114962 (Advanced therapeutics, 2021).

What was measured:
[1] = target: T1, recombinant dg-Bcan protein (Homo sapiens, UniProt Q96GW7); assay: Octet binding kinetics analysis, recombinant dg-Bcan; conditions: Octet RED
T1 sequence (Q96GW7 23-911): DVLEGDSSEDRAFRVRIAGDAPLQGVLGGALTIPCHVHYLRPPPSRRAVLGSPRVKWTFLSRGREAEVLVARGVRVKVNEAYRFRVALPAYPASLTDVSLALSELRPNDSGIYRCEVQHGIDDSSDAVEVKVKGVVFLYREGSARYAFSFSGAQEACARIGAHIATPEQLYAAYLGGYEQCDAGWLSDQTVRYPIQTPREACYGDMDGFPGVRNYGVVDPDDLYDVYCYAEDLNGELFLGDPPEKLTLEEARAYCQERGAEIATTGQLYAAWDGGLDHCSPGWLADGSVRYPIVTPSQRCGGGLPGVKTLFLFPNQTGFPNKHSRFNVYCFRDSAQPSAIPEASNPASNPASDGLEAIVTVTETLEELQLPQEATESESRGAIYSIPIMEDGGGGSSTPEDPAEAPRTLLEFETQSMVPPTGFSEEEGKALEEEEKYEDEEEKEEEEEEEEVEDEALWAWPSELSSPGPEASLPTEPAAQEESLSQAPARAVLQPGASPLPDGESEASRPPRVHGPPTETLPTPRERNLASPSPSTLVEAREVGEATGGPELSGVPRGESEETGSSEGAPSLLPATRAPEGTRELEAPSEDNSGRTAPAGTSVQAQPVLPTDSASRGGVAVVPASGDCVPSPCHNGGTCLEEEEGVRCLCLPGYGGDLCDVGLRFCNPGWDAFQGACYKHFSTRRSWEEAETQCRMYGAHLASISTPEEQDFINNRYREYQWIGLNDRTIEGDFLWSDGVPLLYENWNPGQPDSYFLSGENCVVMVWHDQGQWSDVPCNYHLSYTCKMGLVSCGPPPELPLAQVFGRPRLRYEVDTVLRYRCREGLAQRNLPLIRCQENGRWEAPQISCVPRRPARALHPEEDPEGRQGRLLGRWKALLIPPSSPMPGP
Method in brief: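 Binding kinetics of test peptides measured by biolayer interferometry (Octet RED384) against recombinant human brevican, deglycosylated before use and held in PBS with 0.1 mM EDTA, pH 6.8. Fully glycosylated Bcan served as a comparison protein. The run used working buffer (0.9% NaCl irrigation, 0.05% Tween) with 1000 rpm agitation at 30°C. KD and Rmax came from a one-site specific binding non-linear regression fit.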

[2] = Solubility in aqueous solution; type: physicochemical; conditions: observation

Row | dg-Bcan protein binding [1] | Substance | solubility in aqueous solution [2]
1 | did not exhibit dg-Bcan protein binding | Scr-7 | 
2 |  | BTP-2 | insoluble and precipitated in aqueous solution
